≈ marks a conversion by molar mass, not a printed value. Calls of active or inactive are those of the source. The rule behind the calls is not given here.
Legend:
Mycolicibacterium aurum [1] = experiment: Inhibition of type II fatty acid biosynthesis pathway in Mycobacterium aurum at 25 uM after 12 hrs by lacZ reporter assay relative to untreated control; format: functional
In short: (§1)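 Recombinant M. aurum lacZ reporter strains (kasA promoter or hsp60 promoter) grown in Sauton's medium with kanamycin at 37 °C to 0.5 OD600, diluted to 0.04–0.05 OD, equilibrated 2 h, then treated 12 h at 37 °C (10, 25, 50, 75 µM). Cells sonicated in PBS pH 7.2 and protein normalized by Bradford. β-gal measured with ONPG (4 mg/ml), 30 min at 37 °C, stopped with Na2CO3, OD 410 nm. Triplicates, relative to untreated control.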

Plasmodium falciparum [2] = experiment: Antimalarial activity against Plasmodium falciparum 3D7 assessed as maturation of schizonts after 24 to 32 hrs by microdilution method; format: functional
In short: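 P. falciparum 3D7 (chloroquine sensitive); twofold serial dilutions in complete RPMI 1640 from 10 mg/ml DMSO stocks, parasitized RBCs added (final hematocrit 3–4%, 1.0–2.0% parasitaemia, >95% rings). Incubated 24–32 h at 37 °C with 5% CO2. Thin smears stained with 15% Giemsa; schizont maturation scored against controls to give MIC.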

[3] = tested on: Mycobacterium tuberculosis; experiment: Antimicrobial activity against Mycobacterium tuberculosis H37Rv after 30 days by agar microdilution method; format: functional
In short: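 Twofold dilutions of compound in DMSO incorporated into Middlebrook 7H10 medium with OADC supplement in slanted tubes, preincubated 37 °C for 24 h, then streaked with H37Rv harvested from L-J medium into 0.85% saline with 0.05% Tween-80 (5 × 10^5 bacilli per tube). Incubated at 37 °C; MIC = lowest concentration giving complete inhibition of colonies versus drug-free control.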

Plasmodium falciparum [4] = experiment: Antimalarial activity against Plasmodium falciparum 3D7 assessed as radiolabeled hypoxanthine uptake after 48 hrs by scintillation counting; format: functional, organism-based; details: 3D7, 48 h
In short: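 Chloroquine-sensitive P. falciparum 3D7 asynchronous culture at 0.5% parasitaemia and 1.5% hematocrit, exposed to compounds for 24 h at 37 °C in CO2. Radiolabelled hypoxanthine (0.5 µCi/well) then added and incubation continued 48 h. Cells harvested onto filter paper, and radioactivity counted by scintillation β-counter. IC50 derived from hypoxanthine uptake.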

[5] = Cytotoxicity against african green monkey Vero cells after 72 hrs; format: cell-based; details: chlorocebus sabaeus
In short: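 Vero (C1008 monkey kidney) cells grown in MEM + 15% FBS, 5% CO2, 37 °C. Trypsinized cells at 1 × 10^5 cells/ml seeded and allowed to adhere overnight, then exposed to serial compound dilutions for 72 h. Resazurin added and fluorescence read after 4 h.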

Mycolicibacterium aurum [6] = experiment: Inhibition of type II fatty acid biosynthesis pathway in Mycobacterium aurum at 50 uM after 12 hrs by lacZ reporter assay relative to untreated control; format: functional; in short: as §1
[7] = Selectivity index, ratio of CC50 for african green monkey (Cercopithecus aethiops) Vero cells to IC50 for Plasmodium falciparum 3D7; format: functional
In short: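 Ratio of Vero CC50 (resazurin fluorescence after 72 h exposure) to P. falciparum 3D7 IC50 (radiolabelled hypoxanthine uptake; 24 h compound exposure, then 48 h with label).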

Mycolicibacterium aurum [8] = experiment: Inhibition of type II fatty acid biosynthesis pathway in recombinant Mycobacterium aurum carrying hsp60 promoter assessed as cell viability at 50 uM after 12 hrs by lacZ reporter assay relative to untreated control; format: functional
In short: (§2)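 M. aurum (recombinant reporter strains) grown in Sauton's medium with 0.05% Tween-80 and kanamycin to 0.6 OD600, diluted to 0.05 OD. 1 × 10^5 cells inoculated into 5 ml medium with varying compound concentrations, grown 12 h at 37 °C with shaking. Viable cells counted by 10-fold serial dilution plating on nutrient agar-Tween-kanamycin. % inhibition calculated with untreated colony count taken as 100%.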

Mycolicibacterium aurum [9] = experiment: Inhibition of type II fatty acid biosynthesis pathway in recombinant Mycobacterium aurum carrying hsp60 promoter assessed as cell viability at 10 uM after 12 hrs by lacZ reporter assay relative to untreated control; format: functional; in short: as §2
Mycolicibacterium aurum [10] = experiment: Inhibition of type II fatty acid biosynthesis pathway in recombinant Mycobacterium aurum carrying hsp60 promoter assessed as beta-galactosidase activity at 10 to 50 uM after 12 hrs by lacZ reporter assay relative to untreated control; format: functional, organism-based; in short: as §1
Mycolicibacterium aurum [11] = experiment: Inhibition of type II fatty acid biosynthesis pathway in recombinant Mycobacterium aurum carrying hsp60 promoter assessed as beta-galactosidase activity at 14 uM after 12 hrs by lacZ reporter assay relative to untreated control; format: functional, organism-based
Mycolicibacterium aurum [12] = experiment: Inhibition of type II fatty acid biosynthesis pathway in recombinant Mycobacterium aurum carrying hsp60 promoter assessed as cell viability at 75 uM after 12 hrs by lacZ reporter assay relative to untreated control; format: functional; in short: as §2
Mycolicibacterium aurum [13] = experiment: Inhibition of type II fatty acid biosynthesis pathway in recombinant Mycobacterium aurum carrying hsp60 promoter assessed as cell viability at 10 to 50 uM after 12 hrs by lacZ reporter assay relative to untreated control; format: functional, organism-based; in short: as §2
Mycolicibacterium aurum [14] = experiment: Inhibition of type II fatty acid biosynthesis pathway in Mycobacterium aurum at 10 to 50 uM after 12 hrs by lacZ reporter assay relative to untreated control; format: functional, organism-based; in short: as §1
Mycolicibacterium aurum [15] = experiment: Inhibition of type II fatty acid biosynthesis pathway in recombinant Mycobacterium aurum carrying hsp60 promoter assessed as cell viability at 25 uM after 12 hrs by lacZ reporter assay relative to untreated control; format: functional; in short: as §2
Mycolicibacterium aurum [16] = experiment: Inhibition of type II fatty acid biosynthesis pathway in Mycobacterium aurum assessed as cell viability at 10 to 50 uM after 12 hrs by lacZ reporter assay relative to untreated control; format: functional, organism-based; in short: as §2

Compound	inhibition at 25 µM (Mycolicibacterium aurum [1]) [%]	MIC (Plasmodium falciparum [2]) [mg/L]	MIC [3]	IC50 (Plasmodium falciparum [4]) [mg/L]	CC50 at 72 h [5] [mg/L]	inhibition at 50 µM (Mycolicibacterium aurum [6]) [%]	Ratio CC50/IC50 [7]	further results
CCCCCCCCCCCCNc1ccc(C(=O)C2CC2c2ccc(Cl)cc2)cc1 (stereo not drawn)	27	> 50	Insoluble	10.4 (≈ 23.6 µM)	386 (≈ 876 µM)	32.7	37.08	
O=C(c1ccc(NCc2ccco2)cc1)C1CC1c1ccc(Cl)cc1 (stereo not drawn)	16.5	10 (≈ 28.4 µM)	3.12 mg/L (≈ 8.87 µM)	1.71 (≈ 4.86 µM)	256 (≈ 727 µM)	27.4	149.64	
NNC(=O)c1ccncc1 [ISONIAZID]			0.025 mg/L (≈ 0.182 µM)					
CCCCNc1ccc(C(=O)C2CC2c2ccc(Cl)cc2)cc1 (stereo not drawn)	39.5	0.6 (≈ 1.83 µM)	12.5 mg/L (≈ 38.1 µM)	0.33 (≈ 1.01 µM)	316 (≈ 965 µM)	60.9	958.69	
CCCCCCCCNc1ccc(C(=O)C2CC2c2ccc(Cl)cc2)cc1 (stereo not drawn)	30.2	10 (≈ 26 µM)	> 12.5 mg/L	2.13 (≈ 5.55 µM)	214 (≈ 558 µM)	23.9	100.53	
O=C(c1ccc(N2CCCC2)cc1)C1CC1c1ccc(Cl)cc1 (stereo not drawn)		> 50	12.5 mg/L (≈ 38.4 µM)	9.75 (≈ 29.9 µM)	431 (≈ 1320 µM)		44.26	
CN(C)CCCNc1ccc(C(=O)/C=C/c2ccc(Cl)cc2)cc1	83.4	1.56 (≈ 4.55 µM)		0.64 (≈ 1.87 µM)	5.92 (≈ 17.3 µM)	88.1	9.25	inhibition at 50 µM (Mycolicibacterium aurum [8]): 88.7%; inhibition at 10 µM (Mycolicibacterium aurum [9]): 18.8%; inhibition (Mycolicibacterium aurum [10]): inactive; inhibition (Mycolicibacterium aurum [11]): inactive; inhibition at 75 µM (Mycolicibacterium aurum [12]): 99.6%; inhibition (Mycolicibacterium aurum [13]): Dose-dependent effect; inhibition (Mycolicibacterium aurum [14]): Dose-dependent effect; inhibition at 25 µM (Mycolicibacterium aurum [15]): 85.4%; inhibition (Mycolicibacterium aurum [16]): Dose-dependent effect
O=C(/C=C/c1ccc(Cl)cc1)c1ccc(N2CCCCC2)cc1		50 (≈ 153 µM)	> 12.5 mg/L	8.92 (≈ 27.4 µM)	235 (≈ 720 µM)		26.3	
O=C(c1ccc(N2CCOCC2)cc1)C1CC1c1ccc(Cl)cc1 (stereo not drawn)	29.8	10 (≈ 29.3 µM)	> 12.5 mg/L	3.02 (≈ 8.83 µM)	453 (≈ 1320 µM)	3.81	149.92	
CCCCCCCC/C=C\CCCCCCCCNc1ccc(C(=O)C2CC2c2ccc(Cl)cc2)cc1 (stereo not drawn)		> 50	12.5 mg/L (≈ 23.9 µM)	75.1 (≈ 144 µM)	393 (≈ 753 µM)		5.24	
CCCCCCCNc1ccc(C(=O)C2CC2c2ccc(Cl)cc2)cc1 (stereo not drawn)		0.3 (≈ 0.811 µM)	> 12.5 mg/L	0.08 (≈ 0.216 µM)	398 (≈ 1080 µM)		4975	inhibition (Mycolicibacterium aurum [1]): inactive; inhibition (Mycolicibacterium aurum [6]): inactive
O=C(c1ccc(N2CCCCC2)cc1)C1CC1c1ccc(Cl)cc1 (stereo not drawn)		10 (≈ 29.4 µM)	> 12.5 mg/L	6.05 (≈ 17.8 µM)	284 (≈ 836 µM)		46.99	
O=C(c1ccc(NC2CCCCC2)cc1)C1CC1c1ccc(Cl)cc1 (stereo not drawn)		10 (≈ 28.3 µM)	> 12.5 mg/L	0.75 (≈ 2.12 µM)	196 (≈ 554 µM)		261.57	inhibition (Mycolicibacterium aurum [1]): inactive; inhibition (Mycolicibacterium aurum [6]): inactive
O=C(c1ccc(NCCn2cnc3ccccc32)cc1)C1CC1c1ccc(Cl)cc1 (stereo not drawn)	1.03	2 (≈ 4.81 µM)	12.5 mg/L (≈ 30.1 µM)	0.74 (≈ 1.78 µM)	285 (≈ 686 µM)	16.9	385.45	
CCN(CC)CCCC(C)Nc1ccnc2cc(Cl)ccc12 (stereo not drawn) [CHLOROQUINE]		0.05 (≈ 0.156 µM)						

Source: ChEMBL document CHEMBL1287740, “Synthesis and bio-evaluation of alkylaminoaryl phenyl cyclopropyl methanones as antitubercular and antimalarial agents” (Bioorg Med Chem, 2010)
